From ChEMBL document CHEMBL2203201, “Synthesis and antimalarial evaluation of a screening library based on a tetrahydroanthraquinone natural product scaffold” (Bioorg Med Chem, 2012)
In brackets after ≈: the same amount, converted by molar mass.

Experiments:
Plasmodium falciparum [1] = assay: Antimalarial activity against chloroquine-resistant ring stage plasmodium falciparum Dd2 infected in erythrocytes assessed as [3H]hypoxanthine incorporation after 48 hrs by liquid scintillation counting; format: functional, organism-based
Outline: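 Infected erythrocytes at 0.5% parasitemia and 2.5% hematocrit were plated into serial dilutions of test compound or chloroquine control. After 48 h under standard culture conditions, 0.5 μCi 3H-hypoxanthine was added per well and incubation continued 24 h. Cells were harvested onto filter mats and counted by scintillation. Inhibition was set against 0.5% DMSO controls, and IC50 was obtained by linear interpolation. Mean ± SD of three independent triplicate experiments.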

Plasmodium falciparum [2] = assay: Antimalarial activity against chloroquine-sensitive ring stage plasmodium falciparum 3D7 infected in erythrocytes assessed as [3H]hypoxanthine incorporation after 48 hrs by liquid scintillation counting; format: functional, organism-based
Outline: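 P. falciparum 3D7-infected type O+ erythrocytes (0.5% parasitemia, 2.5% hematocrit) incubated with serial dilutions for 48 h under standard culture conditions. 0.5 μCi 3H-hypoxanthine then added and culture continued a further 24 h. Incorporation counted by liquid scintillation against 0.5% DMSO controls. IC50 by linear interpolation of inhibition curves. Mean of three independent experiments, each in triplicate, ±SD.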

[3] = Selectivity index, ratio of IC50 for human NFF cells to IC50 for chloroquine-sensitive ring stage plasmodium falciparum 3D7
NFF = assay: Cytotoxicity against human NFF cells after 3 days by sulforhodamine B assay; format: cell-based; details: 72 h
Outline: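 Neonatal foreskin fibroblasts grown in RPMI 1640 with 10% FCS and 1% streptomycin at 37 °C, 5% CO2, kept in log phase. Seeded at 3000/well and grown 24 h before treatment. Compounds diluted from DMSO into medium (≤1% DMSO); controls got matching DMSO. After 3 days, PBS wash, fixation in methylated spirits, total protein by sulforhodamine B. Triplicate, three independent experiments.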

Staphylococcus aureus = assay: Antibacterial activity against Staphylococcus aureus; format: functional, organism-based
Pseudomonas aeruginosa = assay: Antibacterial activity against Pseudomonas aeruginosa; format: functional, organism-based

COC1=CC(=O)c2c(O)c3c(c(O)c2C1=O)C[C@](C)(O)CC3
IC50 (Plasmodium falciparum [1]): 5.2 µM | IC50 (Plasmodium falciparum [2]): 4.5 µM | Ratio IC50 [3]: 12.1 | IC50 (NFF): 54.6 µM

C[C@]1(O)Cc2c(O)c3c(c(O)c2[C@@H](O)C1)C(=O)C=C(NCCc1ccc(Cl)cc1)C3=O
IC50 (Plasmodium falciparum [2]): 4.2 µM | Ratio IC50 [3]: 15.7 | IC50 (NFF): 66 µM

COCCNC1=CC(=O)c2c(O)c3c(c(O)c2C1=O)C[C@](C)(O)C[C@@H]3O
IC50 (Plasmodium falciparum [2]): 10.3 µM | Ratio IC50 [3]: 8.2 | IC50 (NFF): 84.3 µM

CNC1=CC(=O)c2c(O)c3c(c(O)c2C1=O)C[C@](C)(O)C[C@@H]3O
IC50 (Plasmodium falciparum [2]): 6.9 µM | Ratio IC50 [3]: 8.6 | IC50 (NFF): 59.1 µM

COC1=CC(=O)c2c(O)c3c(c(O)c2C1=O)C[C@](C)(O)C[C@@H]3O
IC50 (Plasmodium falciparum [1]): 2.2 µM | IC50 (Staphylococcus aureus): 3 µg/mL (≈ 9.37 µM) | IC50 (Pseudomonas aeruginosa): > 50 µg/mL | IC50 (Plasmodium falciparum [2]): 1.9 µM | Ratio IC50 [3]: 8.2 | IC50 (NFF): 15.6 µM

COC1=CC(=O)c2c(O)c3c(c(O)c2C1=O)C[C@@](C)(O)C[C@@H]3O
IC50 (Plasmodium falciparum [1]): 11.1 µM | IC50 (Plasmodium falciparum [2]): 4.7 µM | Ratio IC50 [3]: 9.3 | IC50 (NFF): 43.7 µM

C[C@]1(O)Cc2c(O)c3c(c(O)c2[C@@H](O)C1)C(=O)C=C(NCCCN)C3=O
IC50 (Plasmodium falciparum [2]): 16.5 µM | Ratio IC50 [3]: 5.4 | IC50 (NFF): 89.8 µM

CC(C)(C)OC(=O)NCCCNC1=CC(=O)c2c(O)c3c(c(O)c2C1=O)C[C@](C)(O)C[C@@H]3O
IC50 (Plasmodium falciparum [2]): 6.7 µM | Ratio IC50 [3]: 5.4 | IC50 (NFF): 36.5 µM

CCN(CC)CCCC(C)Nc1ccnc2cc(Cl)ccc12 (stereo unspecified) [CHLOROQUINE]
IC50 (NFF): 37.3 µM

COc1cc(O)c2c(c1O)C(=O)c1cc(C)ccc1C2=O [AUSTROCORTIRUBIN]
IC50 (Plasmodium falciparum [1]): > 50 µM | IC50 (Plasmodium falciparum [2]): > 50 µM | IC50 (NFF): 76 µM

C[C@]1(O)Cc2c(O)c3c(c(O)c2[C@@H](O)C1)C(=O)C=C(NCCc1ccccc1)C3=O
IC50 (Plasmodium falciparum [2]): 3.8 µM | Ratio IC50 [3]: 0.9 | IC50 (NFF): 3.5 µM

C[C@]1(O)Cc2c(O)c3c(c(O)c2[C@@H](O)C1)C(=O)C=C(NCCN1CCCC1)C3=O
IC50 (Plasmodium falciparum [2]): 6.3 µM | Ratio IC50 [3]: 2.5 | IC50 (NFF): 15.9 µM

C[C@]1(O)Cc2c(O)c3c(c(O)c2[C@@H](O)C1)C(=O)C=C(NCc1ccccc1)C3=O
IC50 (Plasmodium falciparum [2]): 7.4 µM | Ratio IC50 [3]: 1.4 | IC50 (NFF): 10.7 µM

C[C@]1(O)Cc2c(O)c3c(c(O)c2[C@@H](O)C1)C(=O)C=C(NCCc1ccc(O)cc1)C3=O
IC50 (Plasmodium falciparum [2]): 2.4 µM | Ratio IC50 [3]: 9.7 | IC50 (NFF): 23.3 µM

C[C@]1(O)Cc2c(O)c3c(c(O)c2[C@@H](O)C1)C(=O)C=C(NCCN1CCOCC1)C3=O
IC50 (Plasmodium falciparum [2]): 15.8 µM | Ratio IC50 [3]: 3.9 | IC50 (NFF): 62 µM

CCCNC1=CC(=O)c2c(O)c3c(c(O)c2C1=O)C[C@](C)(O)C[C@@H]3O
IC50 (Plasmodium falciparum [2]): 4.3 µM | Ratio IC50 [3]: 18.3 | IC50 (NFF): 78.8 µM
